Data: the RNAGym collection of RNA variant scans (doi:10.1126/science.aae0568)
This sample holds only a part of the variants without activity.

B1: tRNA (parent)
chain: GUUCCGUUGGCGUAAUGGUAACGCGUCUCCCUCCUAAGGAGAAGACUGCGGGUUCGAGUCCCGUACGGAACG

Variants of: B1
Assay: yeast fitness relative to wild type (ratio to wild type); higher = fitter; tRNA-Arg(CCU), competitive growth, 37 C, YPD
Outline: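 Amplicons of the tRNA-Arg(CCU) gene were sequenced, 100-nucleotide paired-end, from the start population and from each end population of a pooled yeast competition. The competition, in six parallel replicates, lasted 24 hours in YPD at 37°C. Fitness relative to wild type was calculated from changes in genotype frequencies. Genotypes had to have ≥ 100 starting reads, and estimates < 0.5 were set to 0.5.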
GUUCCGUUGGGGUAAUCGUAACGCGUCUCCCUCAUAAGGAGACGACUGCGGGUUCCAGUCCCGUACGGAACG [C11G G17C C34A A43C G56C] gave a yeast fitness of no more than 0.5. Work on GUUCCGUUGGCGUAAUGGUAACGCGUCUCCCUCCUAAGGAGAAGACUGCGGGCUCGAGUCCCGUACGGCACG [U53C A69C] yielded a yeast fitness of 0.881. In the case of GUUCCGUUGGCGUAAUGGUAACGCGUCUCCCUCCUCAGGAGAAGACACCGGGUUCGAGUCCCGUACGGAACG [A36C U47A G48C], the yeast fitness is reported as no more than 0.5. GUUCCGUUGACGUAAUGGUAACGCGUCUCCCUCGUAAGGAGAAGACUGCGGGUUCGAGUCCCGAACGGAACG [G10A C34G U64A] showed a yeast fitness of no more than 0.5. For GUUCGGUUGGCGUAUUGGUAACGCGUCUCCCUCCUAAGGAGAAGACUGCGGGUUCGAGUCCCAUACGGAACG [C5G A15U G63A], the yeast fitness was 0.551. Variant GUUCCGUUGGCGUAUUGGUACCGCGUCUCCCUCCUAAGCAGAAGACUGCGGGUACGAGUCCCGUACGGAACG [A15U A21C G39C U54A] has a yeast fitness of no more than 0.5. For GUGCCGUUGGCGUAAUGGUAACGCGUCUCCCUCCUAAGGAGAAGACUGCGAGUUCGAGUCCCGUAUGGAACG [U3G G51A C66U], the yeast fitness was no more than 0.5. With GUUCCGUUGGCGUAAUGGUAUCGCGUCUCCCUCCUAAGGAGAAGACUGCGGGUUCGAGUCCCGUAAGGAACG [A21U C66A] the yeast fitness was 0.574. With GUUCCGUUGGCGUAACGGUAGCGCGUCUCCCUCCUAAGGAGAAGACUGCGGGUUCGAGUCCCGUACGGAACG [U16C A21G] the yeast fitness was 0.91. Work on GGUCCGUUGGCGUAAUGGUAACGCGUCUCCCUUGUAAGGAGAAGACUGCGGGUUCGAGUCCCGUACGGUACG [U2G C33U C34G A69U] yielded a yeast fitness of no more than 0.5. GUUCCAUUGGCGCUAUGGUAACGCGUCUCUCUCCUAAGGAGAAGACUGCGGGUUCGAGUCCCGUACGGUACG [G6A U13C A14U C30U A69U] showed a yeast fitness of no more than 0.5. With GUUCCGUUGGCGUUAUGGUAACGCGUCUCUCUCCUAAGGAGAAGACUGCGGGUUCGAGUCCAGUACGGAACG [A14U C30U C62A] the yeast fitness was no more than 0.5. Work on GUUCCGUAGGCGUAAUGAUAACGCAUCUCCCUUCUAAGGAGAAGACUGCGAGUUCAAGUCCCGUACGGAACG [U8A G18A G25A C33U G51A G56A] yielded a yeast fitness of 0.614. In the case of GUUCCGUUGGCGUAAUGGUAACGCGUCUCCCUCGUAAGGAGAAGGCUGCGGGUUCGAGGCCCGUACGGAACG [C34G A45G U59G], the yeast fitness is reported as no more than 0.5. GUUCCGUUGGCGUAAUGCUAACGCGUCUUUCUCCUAGGGAGAAGACUGUGGGUUCGAGUCCCGUACAGAACG [G18C C29U C30U A37G C49U G67A] showed a yeast fitness of no more than 0.5. Work on GUUCCGUUGCCGUUAUGGAAAUGCGUCUCCCUCCUAAGGAGAAGACUGUGGGUUCGAGUCCCGUAUGGAACG [G10C A14U U19A C22U C49U C66U] yielded a yeast fitness of no more than 0.5. GUACCGUUGGCGUAAUGGUAACGCGUCUCCCUCCUAAGAAGAAGACUGUGGGUUCGAGUCCCGUACGGAACG [U3A G39A C49U] showed a yeast fitness of 0.559. With GUUCCGUUGGCGUAAUGGUAGCGCGUCUCCCUCCUAAGGAGAAGACUGCGGGUUCGAGUCCUGUACGGAACG [A21G C62U] the yeast fitness was 0.924. For GUUCCGUUGGCGUAAUGGUAACGCGUCUCCCUCCUGAGGAGAAGACUGCGAGUUCGAGUCCCGUACGGAACG [A36G G51A], the yeast fitness was 0.744. GUUCCGCUGGCGUAAUGGUAACGCGUCUCCCUCUUAAGGAGAAGACUGCGGCUUCGAGUCCCGUACGGAACG [U7C C34U G52C] showed a yeast fitness of 0.579. For GUUCCGUUGGCGUAAGGGUAACGCGUCUCCCUCCUAAGGAGAAGUCUGCAGGUUCGAGUCCCGUACGGCACG [U16G A45U G50A A69C], the yeast fitness was 0.631. With GUUCCGUUGGCGUAAUGGUAGCGGGUCUCCCUCCUAUGGAGAAGACUGCGGGUUCGAGUCCCGUAUGGAACG [A21G C24G A37U C66U] the yeast fitness was no more than 0.5. With GUUCCGUUGGCGUAAUGGUAAGGCGUCUCCCUCAUAAGGAGAAGACUGCGGGUUCGAAUCCCGUAAGGAACG [C22G C34A G58A C66A] the yeast fitness was no more than 0.5. In the case of GUGCCGUUGGCGUAAUGGUAACGCGUCUCUCUCCUAAGGAGAAGACUCCGGGUUCGAGUCCCGUUCGCAACG [U3G C30U G48C A65U G68C], the yeast fitness is reported as no more than 0.5. Variant GUUCCGUUGGCGUAAUGGUAACGCGUCACCCUCUUAUGGAGAAGUCUGCGGGUUCGGGUCUCGUACGGAACG [U28A C34U A37U A45U A57G C61U] has a yeast fitness of no more than 0.5. Variant GUUCCGUUGGCGUAAUGGUAACGCGUCUCAAUCCUAAGGAGAAGACUGUGGGUUGGAGUCCCGUACGGAACG [C30A C31A C49U C55G] has a yeast fitness of 0.672. For GUUCCGUUGGGGUAAUGGUAACGCGUCUCCCUCCUAAGGAGAAGACUGCGGGUUGGAGUCCCGUACGGAACG [C11G C55G], the yeast fitness was 0.594. Work on GUUCCGUUGGCGUAAUGGGAACGCGUCUCCCUCCUAAGGAGUAGACUGCGGGUUCGAGUCCCGUACGGAACG [U19G A42U] yielded a yeast fitness of 0.991. In the case of GUUCCGUUGGUGUAAUGCUAACGCGUCUCCCUCCUAAGGCGAAGACUGCGGGUUCGAGUCCCAUACGGAACG [C11U G18C A40C G63A], the yeast fitness is reported as no more than 0.5. Work on GUUCCGUUGGCGUAAUGGUAGCACGUCUCCCUCCUAAGGAGAAGCCUGCGGAUUCGAGUCCCGUACGGAACG [A21G G23A A45C G52A] yielded a yeast fitness of 0.517. GUUCCGUUGGCGUAUUGGUAACGUGUCUCCCUCCUAUGGAGAAGACUGCGGGUGCGAGUCCCGUACGGAACG [A15U C24U A37U U54G] showed a yeast fitness of no more than 0.5. Work on GUUCGGUUGGCGUAAUGGUAACGCGUCACCCUCCUAAGGCGAAGACUGCGGGUUCGAGUCCCGUACGGAACG [C5G U28A A40C] yielded a yeast fitness of 0.581. GUUCUAUUGGCGUAAUGGUAACGCGUCUCCCUCCUAAGGAGAAGACUGCGGGUUCGAGUCCCGUUUGGAGCG [C5U G6A A65U C66U A70G] showed a yeast fitness of no more than 0.5. GUUCCGUUGGCGUAAUGGUAACGCGGCUCGCUCCUAAGGAGAAGACUGCGGGUUCGAGUCCCGUACGGAACG [U26G C30G] showed a yeast fitness of 0.6. With GUUCCGUUGGCGUAAUGGUAACGCGUCUCCCUCCUCCGGAGAAGACUGCGCGUUCGAGUCCCGUACGGAACG [A36C A37C G51C] the yeast fitness was no more than 0.5. Work on GUUCCCUUGGCGUAAUGGUUGCGCGUCUCCCUCCUAUGGAGAAGACUGCGGGUUCGAGUGCGGUACGGAACG [G6C A20U A21G A37U C60G C62G] yielded a yeast fitness of no more than 0.5. Variant GUUCCGUUCGCCUAAUGGUAACGCGUCUCCAUCCUAAGGUGAAGACUGCGGGUUCGAGUCCCGUACGGAACG [G9C G12C C31A A40U] has a yeast fitness of no more than 0.5.
